Results: ChEMBL document CHEMBL1138901, “Design, synthesis, and biological evaluation of the combinatorial library with a new spirodiketopiperazine scaffold. Discovery of novel potent and selective low-molecular-weight CCR5 antagonists” (J Med Chem, 2006)
Calls of active or inactive are those of the source. The rule behind the calls is not given here.

Tests used:
[1] = biological target: T1, C-C chemokine receptor type 5 (Homo sapiens, UniProt P51681); assay: Antagonist activity against human recombinant CCR5 expressed in CHO cells assessed as inhibition of human MIP-1-alpha-stimulated calcium mobilization; format: functional, cell-based
Procedure, shortened: (§1)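 Human chemokine receptor-overexpressing CHO cells were stimulated with the matching human endogenous ligand, and calcium mobilization was read out. Library members were tested at 30 µM. Crude products were dissolved in DMSO as 10 mM stocks and used without further purification.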

[2] = biological target: T2, C-C chemokine receptor type 2 (Homo sapiens, UniProt P41597); assay: Antagonist activity against human recombinant CCR2 expressed in CHO cells assessed as inhibition of human MCP1-stimulated calcium mobilization; format: functional, cell-based; procedure, shortened: as §1
[3] = biological target: C-C chemokine receptor type 4 (Homo sapiens, UniProt P51679); assay: Antagonist activity against human recombinant CCR4 expressed in CHO cells assessed as inhibition of human […]-stimulated calcium mobilization; format: functional, cell-based; procedure, shortened: as §1
[4] = biological target: T3, C-X-C chemokine receptor type 4 (Homo sapiens, UniProt P61073); assay: Antagonist activity against human recombinant CXCR4 expressed in CHO cells assessed as inhibition of human SDF1-alpha-stimulated calcium mobilization; format: functional, cell-based; procedure, shortened: as §1
[5] = biological target: T1, C-C chemokine receptor type 5; assay: Inhibition of radio-isotope labeled MIP1-alpha binding to human recombinant CCR5
[6] = biological target: T2, C-C chemokine receptor type 2; assay: Inhibition of radio-isotope labeled MCP1 binding to human recombinant CCR2
[7] = biological target: T3, C-X-C chemokine receptor type 4; assay: Inhibition of radio-isotope labeled SDF1-alpha binding to human recombinant CXCR4
[8] = test system: Human immunodeficiency virus 1; assay: Antiviral activity against T cell tropic HIV1 X4; format: functional, organism-based
[9] = biological target: Muscarinic acetylcholine receptor M3 (Homo sapiens, UniProt P20309); assay: Binding affinity to muscarinic M3 receptor
[10] = biological target: Sigma non-opioid intracellular receptor 1 (Homo sapiens, UniProt Q99720); assay: Binding affinity to sigma receptor
Chain of Sigma non-opioid intracellular receptor 1 (Q99720 whole entry): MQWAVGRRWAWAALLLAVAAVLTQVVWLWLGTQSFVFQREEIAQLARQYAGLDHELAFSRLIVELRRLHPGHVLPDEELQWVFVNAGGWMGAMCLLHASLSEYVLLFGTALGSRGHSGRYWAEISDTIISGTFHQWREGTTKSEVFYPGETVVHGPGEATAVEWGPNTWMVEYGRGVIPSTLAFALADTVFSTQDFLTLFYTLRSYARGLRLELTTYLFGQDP

T3 sequence (P61073 whole entry): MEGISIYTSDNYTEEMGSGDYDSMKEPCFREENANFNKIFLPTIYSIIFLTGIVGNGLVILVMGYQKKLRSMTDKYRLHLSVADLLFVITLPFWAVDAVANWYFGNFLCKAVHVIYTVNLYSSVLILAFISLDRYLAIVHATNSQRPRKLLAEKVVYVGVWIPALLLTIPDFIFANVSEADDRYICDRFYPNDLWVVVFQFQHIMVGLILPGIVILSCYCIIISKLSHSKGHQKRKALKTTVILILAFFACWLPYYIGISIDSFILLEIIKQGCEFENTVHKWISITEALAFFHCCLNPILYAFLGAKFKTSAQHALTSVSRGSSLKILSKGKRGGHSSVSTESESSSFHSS
T2 sequence (P41597 whole entry): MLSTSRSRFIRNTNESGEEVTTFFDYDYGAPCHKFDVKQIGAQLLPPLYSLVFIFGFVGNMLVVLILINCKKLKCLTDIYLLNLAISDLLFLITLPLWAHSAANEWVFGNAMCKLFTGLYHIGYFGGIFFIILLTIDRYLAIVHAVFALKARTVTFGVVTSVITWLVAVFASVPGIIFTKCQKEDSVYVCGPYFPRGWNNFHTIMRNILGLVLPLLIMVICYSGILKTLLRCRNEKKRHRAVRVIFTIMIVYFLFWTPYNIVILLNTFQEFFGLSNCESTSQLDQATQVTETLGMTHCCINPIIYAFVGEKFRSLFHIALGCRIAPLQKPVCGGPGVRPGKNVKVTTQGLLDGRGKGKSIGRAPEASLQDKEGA
Chain of C-C chemokine receptor type 4 (P51679 whole entry, looked up): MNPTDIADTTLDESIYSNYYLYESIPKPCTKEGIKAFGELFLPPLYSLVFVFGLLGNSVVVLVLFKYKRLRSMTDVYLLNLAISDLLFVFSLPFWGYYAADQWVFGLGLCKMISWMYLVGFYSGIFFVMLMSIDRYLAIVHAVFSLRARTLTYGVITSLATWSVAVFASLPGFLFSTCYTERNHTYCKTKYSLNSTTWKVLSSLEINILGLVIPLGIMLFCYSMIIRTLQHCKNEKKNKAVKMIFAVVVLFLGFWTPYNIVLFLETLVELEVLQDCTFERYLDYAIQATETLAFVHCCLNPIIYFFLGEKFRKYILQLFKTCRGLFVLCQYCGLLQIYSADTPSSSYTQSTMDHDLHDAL
T1 sequence (P51681 whole entry): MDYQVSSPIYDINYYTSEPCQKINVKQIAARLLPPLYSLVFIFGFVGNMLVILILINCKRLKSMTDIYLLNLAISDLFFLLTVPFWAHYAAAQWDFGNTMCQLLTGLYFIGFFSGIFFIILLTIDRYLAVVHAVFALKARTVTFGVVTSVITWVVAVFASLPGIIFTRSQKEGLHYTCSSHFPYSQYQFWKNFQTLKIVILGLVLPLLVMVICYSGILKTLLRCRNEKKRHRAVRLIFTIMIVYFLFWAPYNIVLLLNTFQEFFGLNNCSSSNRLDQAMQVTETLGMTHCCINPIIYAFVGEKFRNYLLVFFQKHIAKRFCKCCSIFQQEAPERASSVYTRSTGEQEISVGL
Chain of Muscarinic acetylcholine receptor M3 (P20309 whole entry): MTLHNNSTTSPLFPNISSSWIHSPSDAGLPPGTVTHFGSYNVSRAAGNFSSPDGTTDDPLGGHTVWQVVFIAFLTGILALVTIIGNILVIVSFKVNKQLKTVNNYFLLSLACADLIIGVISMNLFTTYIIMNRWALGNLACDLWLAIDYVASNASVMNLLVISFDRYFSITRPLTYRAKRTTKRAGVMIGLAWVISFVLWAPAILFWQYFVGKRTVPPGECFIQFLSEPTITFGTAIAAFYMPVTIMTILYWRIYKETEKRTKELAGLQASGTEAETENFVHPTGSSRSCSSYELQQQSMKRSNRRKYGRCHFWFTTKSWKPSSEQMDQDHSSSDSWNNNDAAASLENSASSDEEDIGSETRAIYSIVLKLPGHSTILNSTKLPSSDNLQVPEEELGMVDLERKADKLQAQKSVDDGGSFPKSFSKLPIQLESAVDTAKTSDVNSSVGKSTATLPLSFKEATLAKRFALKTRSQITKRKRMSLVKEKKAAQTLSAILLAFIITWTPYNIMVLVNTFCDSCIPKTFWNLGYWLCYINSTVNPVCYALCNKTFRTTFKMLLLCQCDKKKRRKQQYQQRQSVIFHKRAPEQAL

Compound	IC50 [1] [nM]	IC50 [2] [µM]	IC50 [3] [µM]	IC50 [4] [µM]	IC50 [5] [nM]	IC50 [7] [µM]	IC50 [9] [nM]	IC50 [10] [nM]	IC50 [6] [µM]	Activity [8]
CCCCN1C(=O)C(CC(C)C)NC(=O)C12CCN(CCCCCCc1ccccc1)CC2 (stereo unspecified)	270	> 10	> 10	6.7	38	> 10			> 10	inactive
CCCCN1C(=O)C(CC2CCCCC2)NC(=O)C12CCN(Cc1ccc(Oc3ccccc3)cc1)CC2 (stereo unspecified)	170	> 10		> 10	6.1	> 10			> 10	inactive
CCCCN1C(=O)C(CC2CCCCC2)NC(=O)C12CCN(Cc1ccc3c(c1)OCCO3)CC2 (stereo unspecified)	20	> 10		> 10	2.5	> 10	2070	183	> 10	inactive
CCCCN1C(=O)C(CC(C)C)NC(=O)C12CCN(Cc1ccccc1)CC2 (stereo unspecified)	900	> 30	> 30	> 30	560	> 10				inactive
C=CCOc1ccc(CN2CCC3(CC2)C(=O)NC(CC2CCCCC2)C(=O)N3CCCC)cc1 (stereo unspecified)	50	> 10		> 10	11	> 10			> 10	inactive
CCCCN1C(=O)C(CC(C)C)NC(=O)C12CCN(Cc1ccc3c(c1)OCCO3)CC2 (stereo unspecified)	170	> 10		> 10	20	> 10			> 10	inactive
CCCCN1C(=O)C(CC2CCCCC2)NC(=O)C12CCN(Cc1ccc(OC)cc1)CC2 (stereo unspecified)	120	> 30		> 30	4.5	> 30			> 30	inactive
CCCN1C(=O)C(CC(C)C)NC(=O)C12CCN(Cc1ccc(Oc3ccccc3)cc1)CC2 (stereo unspecified)	500	> 30	> 30	> 30	17	> 30			> 30	inactive

Now from value to compound, other results behind:

IC50 [1] [nM]	IC50 [2] [µM]	IC50 [3] [µM]	IC50 [4] [µM]	IC50 [5] [nM]	IC50 [7] [µM]	IC50 [9] [nM]	IC50 [10] [nM]	Compound	IC50 [6] [µM]	Activity [8]
3200	> 30	> 30	> 30					CC(C)C[C@@H]1NC(=O)C2(CCN(Cc3ccccc3)CC2)N(Cc2ccccc2)C1=O		inactive
3000	> 10	> 10	> 10					CCCN1C(=O)[C@@H](CC(C)C)NC(=O)C12CCN(CCCCCCc1ccccc1)CC2		inactive
120	> 10		> 10	83	> 10			CCCCN1C(=O)C(CC(C)C)NC(=O)C12CCN(Cc1ccc(Oc3ccccc3)cc1)CC2 (stereo unspecified)	> 10	inactive
300	> 10	> 10	> 10	610	> 10			CCCN1C(=O)[C@H](CC2CCCCC2)NC(=O)C12CCN(CCCCCCc1ccccc1)CC2		inactive
7600	> 30	> 30	> 30					CC(C)C[C@H]1NC(=O)C2(CCN(Cc3ccccc3)CC2)N(Cc2ccccc2)C1=O		inactive
270	> 10	> 10	> 10	860	> 10			CCCN1C(=O)[C@@H](CC2CCCCC2)NC(=O)C12CCN(CCCCCCc1ccccc1)CC2		inactive
2000	> 10	> 10	> 10					CCCN1C(=O)[C@H](CC(C)C)NC(=O)C12CCN(CCCCCCc1ccccc1)CC2		inactive
